Data from ChEMBL document CHEMBL5724801, “EUbOPEN Chemogenomics Library - Multiplex” (2024).
Values joined by “and” are separate entries in the source; they are usually repeats but may differ in a detail not shown here. Equal values may be shown once.

Test system: HEK-293T
Experiment: Multiplex assay against HEK293T
Format: toxicity, cell-based
Details: human
Outline: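 Cells were classed with CellPathfinder machine-learning gating, first as Hoechst high-intensity objects or normal cells, then (normal cells) as healthy, pyknosed or fragmented nuclei, and finally (pyknosed cells) as mitotic or apoptotic. Staining of live cells at seeding used Hoechst33342, BioTracker Green Microtubule Cytoskeleton Dye, MitoTracker Red and Annexin V Alexa Fluor 680, with imaging on a CQ1 microscope at 37°C and 5% CO2 after compound addition. Tubulin, mitochondrial-mass and membrane-permeability phenotypes are per cents of healthy-nucleus cells.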

[1] = 12 h, 1 µM, compound concentration 1 uM
[2] = 12 h, 10 µM, compound concentration 10 uM
[3] = 24 h, 1 µM, compound concentration 1 uM
[4] = 24 h, 10 µM, compound concentration 10 uM
[5] = 48 h, 1 µM, compound concentration 1 uM
[6] = 48 h, 10 µM, compound concentration 10 uM

O=C(CCCc1ccccc1)Nc1nc2ccccc2c(=O)s1
Population Apoptotic (%) [1]: 30% and 43%
Population Fragmented Nuclei (%) [1]: 4% and 7%
Population Healthy Nuclei (%) [1]: 83% and 74%
Population Hoechst High Intensity Objects (%) [1]: 6% and 13%
Population Membrane Permeable-Phenotype (%) [1]: 0%
Population Mitochondria Different-Phenotype (%) [1]: 37% and 63%
Population Mitotic Cells (%) [1]: 70% and 56%
Population Normal (%) [1]: 93% and 86%
Population Pyknosed Nuclei (%) [1]: 11% and 17%
Population Tubulin-Different-Phenotype (%) [1]: 32% and 36%
Total Cell Count [1]: 372 and 267
Population Apoptotic (%) [2]: 30% and 44%
Population Fragmented Nuclei (%) [2]: 10% and 7%
Population Healthy Nuclei (%) [2]: 80% and 74%
Population Hoechst High Intensity Objects (%) [2]: 9% and 27%
Population Membrane Permeable-Phenotype (%) [2]: 0%
Population Mitochondria Different-Phenotype (%) [2]: 47% and 68%
Population Mitotic Cells (%) [2]: 69% and 55%
Population Normal (%) [2]: 90% and 72%
Population Pyknosed Nuclei (%) [2]: 9% and 17%
Population Tubulin-Different-Phenotype (%) [2]: 27% and 26%
Total Cell Count [2]: 555 and 371
Population Apoptotic (%) [3]: 20% and 45%
Population Fragmented Nuclei (%) [3]: 8% and 9%
Population Healthy Nuclei (%) [3]: 81% and 78%
Population Hoechst High Intensity Objects (%) [3]: 5% and 8%
Population Membrane Permeable-Phenotype (%) [3]: 1% and 0%
Population Mitochondria Different-Phenotype (%) [3]: 21% and 38%
Population Mitotic Cells (%) [3]: 79% and 54%
Population Normal (%) [3]: 94% and 91%
Population Pyknosed Nuclei (%) [3]: 10% and 12%
Population Tubulin-Different-Phenotype (%) [3]: 15% and 13%
Total Cell Count [3]: 538 and 370
Population Apoptotic (%) [4]: 33% and 52%
Population Fragmented Nuclei (%) [4]: 10% and 8%
Population Healthy Nuclei (%) [4]: 80%
Population Membrane Permeable-Phenotype (%) [4]: 0%
Population Mitochondria Different-Phenotype (%) [4]: 38% and 47%
Population Mitotic Cells (%) [4]: 66% and 47%
Population Normal (%) [4]: 93% and 75%
Population Pyknosed Nuclei (%) [4]: 9% and 11%
Population Tubulin-Different-Phenotype (%) [4]: 29% and 20%
Total Cell Count [4]: 661 and 444
Population Apoptotic (%) [5]: 20% and 38%
Population Fragmented Nuclei (%) [5]: 11% and 10%
Population Healthy Nuclei (%) [5]: 82% and 80%
Population Hoechst High Intensity Objects (%) [5]: 2% and 4%
Population Membrane Permeable-Phenotype (%) [5]: 1% and 0%
Population Mitochondria Different-Phenotype (%) [5]: 15% and 28%
Population Mitotic Cells (%) [5]: 79% and 61%
Population Normal (%) [5]: 97% and 95%
Population Pyknosed Nuclei (%) [5]: 6% and 8%
Population Tubulin-Different-Phenotype (%) [5]: 11% and 13%
Total Cell Count [5]: 820 and 534
Population Fragmented Nuclei (%) [6]: 14% and 13%
Population Healthy Nuclei (%) [6]: 79% and 77%
Population Hoechst High Intensity Objects (%) [6]: 4% and 11%
Population Membrane Permeable-Phenotype (%) [6]: 0% and 1%
Population Mitochondria Different-Phenotype (%) [6]: 21% and 30%
Population Mitotic Cells (%) [6]: 77% and 31%
Population Normal (%) [6]: 95% and 88%
Population Pyknosed Nuclei (%) [6]: 6% and 9%
Population Tubulin-Different-Phenotype (%) [6]: 16%
Total Cell Count [6]: 984 and 567

C[C@@H]1CC(=O)Nc2cccc(-c3ccc4c(c3)c(-c3cnn(C)c3)nn4C)c2N1
Population Apoptotic (%) [1]: 36% and 60%
Population Fragmented Nuclei (%) [1]: 7% and 5%
Population Healthy Nuclei (%) [1]: 76% and 77%
Population Hoechst High Intensity Objects (%) [1]: 7%
Population Membrane Permeable-Phenotype (%) [1]: 0%
Population Mitochondria Different-Phenotype (%) [1]: 51% and 65%
Population Mitotic Cells (%) [1]: 63% and 39%
Population Normal (%) [1]: 92%
Population Pyknosed Nuclei (%) [1]: 16%
Population Tubulin-Different-Phenotype (%) [1]: 39% and 26%
Total Cell Count [1]: 305 and 349
Population Apoptotic (%) [2]: 49% and 38%
Population Fragmented Nuclei (%) [2]: 8% and 5%
Population Healthy Nuclei (%) [2]: 74% and 77%
Population Hoechst High Intensity Objects (%) [2]: 5% and 12%
Population Membrane Permeable-Phenotype (%) [2]: 0%
Population Mitochondria Different-Phenotype (%) [2]: 72% and 86%
Population Mitotic Cells (%) [2]: 50% and 62%
Population Normal (%) [2]: 94% and 87%
Population Pyknosed Nuclei (%) [2]: 17% and 16%
Population Tubulin-Different-Phenotype (%) [2]: 62% and 56%
Total Cell Count [2]: 384 and 345
Population Apoptotic (%) [3]: 38% and 50%
Population Fragmented Nuclei (%) [3]: 10% and 8%
Population Healthy Nuclei (%) [3]: 74% and 79%
Population Hoechst High Intensity Objects (%) [3]: 7% and 6%
Population Membrane Permeable-Phenotype (%) [3]: 0%
Population Mitochondria Different-Phenotype (%) [3]: 37% and 48%
Population Mitotic Cells (%) [3]: 61% and 50%
Population Normal (%) [3]: 92% and 93%
Population Pyknosed Nuclei (%) [3]: 14% and 11%
Population Tubulin-Different-Phenotype (%) [3]: 20% and 16%
Total Cell Count [3]: 395 and 422
Population Apoptotic (%) [4]: 43% and 57%
Population Fragmented Nuclei (%) [4]: 9% and 8%
Population Healthy Nuclei (%) [4]: 76% and 72%
Population Hoechst High Intensity Objects (%) [4]: 2% and 5%
Population Membrane Permeable-Phenotype (%) [4]: 0%
Population Mitochondria Different-Phenotype (%) [4]: 62% and 68%
Population Mitotic Cells (%) [4]: 56% and 42%
Population Normal (%) [4]: 97% and 94%
Population Pyknosed Nuclei (%) [4]: 13% and 19%
Population Tubulin-Different-Phenotype (%) [4]: 37% and 28%
Total Cell Count [4]: 472 and 381
Population Apoptotic (%) [5]: 33% and 30%
Population Fragmented Nuclei (%) [5]: 11% and 9%
Population Healthy Nuclei (%) [5]: 80% and 81%
Population Hoechst High Intensity Objects (%) [5]: 1% and 2%
Population Membrane Permeable-Phenotype (%) [5]: 0%
Population Mitochondria Different-Phenotype (%) [5]: 23% and 30%
Population Mitotic Cells (%) [5]: 66% and 69%
Population Normal (%) [5]: 98% and 97%
Population Pyknosed Nuclei (%) [5]: 7% and 9%
Population Tubulin-Different-Phenotype (%) [5]: 13%
Total Cell Count [5]: 627 and 593
Population Apoptotic (%) [6]: 43% and 42%
Population Fragmented Nuclei (%) [6]: 13% and 12%
Population Healthy Nuclei (%) [6]: 80% and 78%
Population Hoechst High Intensity Objects (%) [6]: 4% and 2%
Population Membrane Permeable-Phenotype (%) [6]: 0%
Population Mitochondria Different-Phenotype (%) [6]: 44% and 53%
Population Mitotic Cells (%) [6]: 56% and 57%
Population Normal (%) [6]: 95% and 97%
Population Pyknosed Nuclei (%) [6]: 6% and 9%
Population Tubulin-Different-Phenotype (%) [6]: 16% and 20%
Total Cell Count [6]: 636 and 521

CN(C)CCCc1cc(C(=O)Nc2ccc(-c3ccncc3)cc2)ccc1O.Cl.Cl
Population Apoptotic (%) [1]: 27% and 37%
Population Fragmented Nuclei (%) [1]: 5%
Population Healthy Nuclei (%) [1]: 79% and 82%
Population Hoechst High Intensity Objects (%) [1]: 9% and 8%
Population Membrane Permeable-Phenotype (%) [1]: 0%
Population Mitochondria Different-Phenotype (%) [1]: 48% and 58%
Population Mitotic Cells (%) [1]: 72% and 62%
Population Normal (%) [1]: 90% and 91%
Population Pyknosed Nuclei (%) [1]: 14% and 11%
Population Tubulin-Different-Phenotype (%) [1]: 37% and 14%
Total Cell Count [1]: 358 and 367
Population Apoptotic (%) [2]: 31% and 60%
Population Fragmented Nuclei (%) [2]: 10% and 11%
Population Healthy Nuclei (%) [2]: 81% and 77%
Population Hoechst High Intensity Objects (%) [2]: 6% and 9%
Population Membrane Permeable-Phenotype (%) [2]: 0% and 2%
Population Mitochondria Different-Phenotype (%) [2]: 49% and 63%
Population Mitotic Cells (%) [2]: 68% and 39%
Population Normal (%) [2]: 93% and 90%
Population Pyknosed Nuclei (%) [2]: 7% and 11%
Population Tubulin-Different-Phenotype (%) [2]: 33%
Total Cell Count [2]: 460 and 391
Population Apoptotic (%) [3]: 25%
Population Fragmented Nuclei (%) [3]: 11% and 9%
Population Healthy Nuclei (%) [3]: 78% and 83%
Population Hoechst High Intensity Objects (%) [3]: 5%
Population Membrane Permeable-Phenotype (%) [3]: 1% and 0%
Population Mitochondria Different-Phenotype (%) [3]: 26% and 32%
Population Mitotic Cells (%) [3]: 74% and 75%
Population Normal (%) [3]: 94%
Population Pyknosed Nuclei (%) [3]: 10% and 6%
Population Tubulin-Different-Phenotype (%) [3]: 21% and 9%
Total Cell Count [3]: 542 and 486
Population Apoptotic (%) [4]: 32% and 47%
Population Fragmented Nuclei (%) [4]: 12% and 15%
Population Healthy Nuclei (%) [4]: 77% and 74%
Population Hoechst High Intensity Objects (%) [4]: 5% and 15%
Population Membrane Permeable-Phenotype (%) [4]: 0%
Population Mitochondria Different-Phenotype (%) [4]: 38% and 48%
Population Mitotic Cells (%) [4]: 67% and 52%
Population Normal (%) [4]: 94% and 84%
Population Pyknosed Nuclei (%) [4]: 9%
Population Tubulin-Different-Phenotype (%) [4]: 23% and 19%
Total Cell Count [4]: 588 and 505
Population Apoptotic (%) [5]: 23% and 21%
Population Fragmented Nuclei (%) [5]: 11% and 16%
Population Healthy Nuclei (%) [5]: 81% and 75%
Population Hoechst High Intensity Objects (%) [5]: 2% and 5%
Population Membrane Permeable-Phenotype (%) [5]: 2% and 1%
Population Mitochondria Different-Phenotype (%) [5]: 19% and 24%
Population Mitotic Cells (%) [5]: 76% and 78%
Population Normal (%) [5]: 97% and 94%
Population Pyknosed Nuclei (%) [5]: 6% and 8%
Population Tubulin-Different-Phenotype (%) [5]: 14% and 13%
Total Cell Count [5]: 814 and 596
Population Apoptotic (%) [6]: 29% and 58%
Population Fragmented Nuclei (%) [6]: 17% and 15%
Population Healthy Nuclei (%) [6]: 75% and 76%
Population Hoechst High Intensity Objects (%) [6]: 5% and 11%
Population Membrane Permeable-Phenotype (%) [6]: 1% and 0%
Population Mitochondria Different-Phenotype (%) [6]: 21% and 35%
Population Mitotic Cells (%) [6]: 70% and 41%
Population Normal (%) [6]: 94% and 88%
Population Pyknosed Nuclei (%) [6]: 6% and 7%
Population Tubulin-Different-Phenotype (%) [6]: 13% and 20%
Total Cell Count [6]: 883 and 641
